Experimental data pooled from the literature.
Lines come from different studies, so protocols differ.

SMILES | tested on | assay | system | conditions | measurement | result
CC(C)C[C@H](NC(=O)[C@H](CC(C)C)NC(=O)[C@H](CCCCN)NC(=O)[C@H](CCCCN)NC(=O)[C@H](CC(C)C)NC(=O)[C@H](CC(C)C)NC(=O)[C@H](CCCCN)NC(=O)[C@H](CCCCN)NC(=O)[C@H](CC(C)C)NC(=O)[C@H](CC(C)C)NC(=O)[C@H](CCCCN)NC(=O)[C@H](CCCCN)NC(=O)[C@H](CC(C)C)NC(=O)[C@@H](N)CCC(=O)O)C(N)=O | HCCC9810 | cell growth or viability, CCK-8 | – | – | IC50 | 8870 nM
N.N.[Cl][Pt][Cl] | RS4-11 | cell growth or viability, ATP luminescence | – | 10 µM, 72 h | inhibition | 100%
CC(C)C[C@H](NC(=O)[C@H](CC(C)C)NC(=O)[C@H](CCCCN)NC(=O)[C@H](CCCCN)NC(=O)[C@H](CC(C)C)NC(=O)[C@H](CC(C)C)NC(=O)[C@H](CCCCN)NC(=O)[C@H](CCCCN)NC(=O)[C@H](CCC(=O)O)NC(=O)[C@H](CC(C)C)NC(=O)[C@H](CCCCN)NC(=O)[C@H](CCCCN)NC(=O)[C@H](CC(C)C)NC(=O)[C@@H](N)CC(C)C)C(N)=O | HCCC9810 | cell growth or viability, CCK-8 | – | – | IC50 | 325000 nM
COc1ccc2cc1Oc1ccc(cc1)C[C@H]1c3c(cc4c(c3Oc3cc5c(cc3OC)CCN(C)[C@@H]5C2)OCO4)CCN1C | Plasmodium falciparum | parasite growth | DD2 | drug-resistant strain, blood stage | IC50 | 136 nM
N=C(CC(O)c1cc2c(F)cc(F)cc2c2cc(C(F)(F)F)ccc12)Nc1cccc(F)c1 (stereo not drawn) | Plasmodium falciparum | parasite growth, ELISA | 3D7 | 72 h, blood stage | IC50 | 2.1 nM
CC(C)C[C@H](NC(=O)[C@H](CC(C)C)NC(=O)[C@H](CCCCN)NC(=O)[C@H](CCCCN)NC(=O)[C@H](CC(C)C)NC(=O)[C@H](CC(C)C)NC(=O)[C@H](CCCCN)NC(=O)[C@H](CCCCN)NC(=O)[C@H](CC(C)C)NC(=O)[C@H](CC(C)C)NC(=O)[C@H](CCCCN)NC(=O)[C@H](CCCCN)NC(=O)[C@H](CCC(=O)O)NC(=O)[C@@H](N)CC(C)C)C(N)=O | HCCC9810 | cell growth or viability, CCK-8 | – | – | IC50 | 6960 nM
N=C(CC(O)c1cc2c(F)cc(F)cc2c2cc(C(F)(F)F)ccc12)Nc1nc2ccccc2[nH]1 (stereo not drawn) | Plasmodium falciparum | parasite growth, ELISA | 3D7 | 72 h, blood stage | IC50 | 5590 nM
CCN1CCN(Cc2ccc(Nc3nc4ccc(Oc5ccnc(NC(=O)C6CCN(C)CC6)c5)cc4n3C)cc2C(F)(F)F)CC1 | Plasmodium falciparum | parasite growth, SYBR Green | DD2 | blood stage | EC50 | 116 nM
CCN(CC)CCOc1ccc2c(c1)C(=O)c1cc(OCCN(CC)CC)ccc1-2 | Plasmodium falciparum | parasite growth | DD2 | drug-resistant strain, blood stage | IC50 | 556 nM
N#Cc1ccc(NC(=N)CC(O)c2cc3c(F)cc(F)cc3c3cc(C(F)(F)F)ccc23)cc1 (stereo not drawn) | Plasmodium falciparum | parasite growth, ELISA | 3D7 | 72 h, blood stage | IC50 | 24.7 nM
CO[C@H]1/C=C/O[C@@]2(C)Oc3c(C)c(O)c4c(O)c(c(/C=N/N5CCN(C6CCCC6)CC5)c(O)c4c3C2=O)NC(=O)/C(C)=C\C=C\[C@H](C)[C@H](O)[C@@H](C)[C@@H](O)[C@@H](C)[C@H](OC(C)=O)[C@@H]1C | Plasmodium falciparum | parasite growth | DD2 | drug-resistant strain, blood stage | IC50 | 1980 nM
COc1cc(NC(=N)CC(O)c2cc3c(F)cc(F)cc3c3cc(C(F)(F)F)ccc23)ccc1Br (stereo not drawn) | Plasmodium falciparum | parasite growth, ELISA | 3D7 | 72 h, blood stage | IC50 | 13.6 nM
C[C@@H]1CC[C@H]2[C@@H](C)C(=O)O[C@@H]3O[C@@]4(C)CC[C@@H]1[C@]32OO4 | Plasmodium falciparum | parasite growth | K1 | drug-resistant strain, blood stage | IC50 | 0.6 nM
N=C(CC(O)c1cc2c(F)cc(F)cc2c2cc(C(F)(F)F)ccc12)Nc1nnc(-c2ccc(F)cc2)o1 (stereo not drawn) | Plasmodium falciparum | parasite growth, ELISA | 3D7 | 72 h, blood stage | IC50 | > 37000 nM
CC(=O)N[C@H]1[C@@H](O[C@@H]2O[C@H](C[C@@H](O)[C@H]3O[C@@H](n4ccc(=O)[nH]c4=O)[C@H](O)[C@@H]3O)[C@H](O)[C@H](O)[C@H]2NC(=O)/C=C/CCCCCCCCCC(C)C)O[C@H](CO)[C@@H](O)[C@@H]1O | MDA-MB-453 | cell growth or viability, WST-1 | – | – | IC50 | 160 nM
